{"data": "Measurements gathered from unrelated publications", "MTNR1A": "Melatonin receptor type 1A (MTNR1A, Homo sapiens, UniProt P48039)", "note": "Each line is one published result; the experiments were not run side by side."}
{"SMILES": "COc1ccc2cccc(C(CO)CNC(=O)CF)c2c1 (centres unmarked)", "target": "MTNR1A", "test": "cAMP, agonist, TR-FRET", "system": "CHO-K1", "conditions": "20 min", "endpoint": "Emax", "result": "93%"}
{"SMILES": "C#Cc1n[nH]c2c(-c3cn(C(C)c4ccccn4)c(=O)[nH]c3=O)cc(F)cc12 (centres unmarked)", "target": "Myotonin-protein kinase (DMPK, Homo sapiens, UniProt Q09013)", "test": "enzyme activity, inhibitor", "conditions": "1 µM", "endpoint": "inhibition", "result": "1.2%"}
{"SMILES": "COc1ccc2[nH]cc(CCNC(=O)CI)c2c1", "target": "MTNR1A", "test": "cAMP, agonist, TR-FRET", "system": "CHO-K1", "conditions": "20 min", "endpoint": "Emax", "result": "103%"}
{"SMILES": "COc1ncccc1-c1cnn2ccc(N3CCN(C(=O)OC(C)C)CC3)nc12", "target": "BMP-2-inducible protein kinase (BMP2K, Homo sapiens, UniProt Q9NSY1)", "test": "binding, competition with immobilised ligand", "conditions": "1 µM", "endpoint": "remaining binding", "result": "3.5%"}
{"SMILES": "Cc1ccccc1N(C)C(=O)Oc1nsnc1N1CCCCC1", "target": "Fatty-acid amide hydrolase 1 (FAAH, Homo sapiens, UniProt O00519)", "test": "enzyme activity, inhibitor", "conditions": "10 µM, cell membranes", "endpoint": "inhibition", "result": "40%"}
{"SMILES": "Nc1ncc(-c2nc(N3CCOCC3)nc(N3CCOCC3)n2)c(C(F)F)n1", "target": "Aurora kinase A (AURKA, Homo sapiens, UniProt O14965)", "test": "binding, competition with immobilised ligand", "conditions": "10 µM", "endpoint": "remaining binding", "result": "52%"}
{"SMILES": "CCN(CC)CCCC[C@H](NC(=O)[C@H](CC(C)C)NC(=O)[C@H](C)NC(=O)[C@H](Cc1ccccc1)NC(=O)c1ccc(C(C)(C)C)cc1)C(=O)N[C@@H](CO)C(=O)OC", "target": "MTNR1A", "test": "ligand displacement, radioligand", "conditions": "10 µM", "endpoint": "remaining binding", "result": "92.1%"}
{"SMILES": "Cc1nn(C)cc1-c1nc2c(N3CCN(Cc4ccc(Cl)cc4)CC3)c(Cl)cnc2[nH]1", "target": "Tyrosine-protein kinase receptor Tie-1 (TIE1, Homo sapiens, UniProt P35590)", "test": "binding, competition with immobilised ligand", "conditions": "1 µM", "endpoint": "remaining binding", "result": "47%"}
